Source: article PMC8269116 (Journal of psychopharmacology (Oxford, England), 2019)
Values joined by “and” are separate entries in the source; they are usually repeats but may differ in a detail not shown here. Equal values may be shown once. Read-outs that look alike come from different tables or passages of the source.

Assays:
dopamine D2 receptors = dopamine D2 receptors (Homo sapiens, UniProt P14416); assay: Radioligand binding, [3H]spiperone displacement
[1] = healthy human subjects, oral MDMA; ref Schmid et al., 2016; cited from earlier work
NET [2] = target: T1, NET (Homo sapiens, UniProt P23975); assay: Radioligand binding, N-methyl-[3H]nisoxetine displacement
DAT [3] = target: T2, DAT (Homo sapiens, UniProt Q01959); assay: [3H]dopamine uptake inhibition in HEK 293 cells overexpressing human DAT; format: cell-based; conditions: for DAT/SERT ratio: 1/DAT IC50 : 1/SERT IC50, mean and 95% confidence interval
5-HT2A receptor = 5-HT2A receptor (Homo sapiens, UniProt P28223); assay: Radioligand binding, [3H]ketanserin displacement
DAT [4] = target: T2, DAT; assay: Radioligand binding, [3H]WIN35,428 displacement
NET [5] = target: T1, NET; assay: [3H]norepinephrine uptake inhibition in HEK 293 cells overexpressing human NET; format: cell-based
rat TAAR1 = rat TAAR1 (Rattus norvegicus, UniProt Q923Y9); assay: Radioligand binding, [3H]RO5166017 displacement
mouse TAAR1 = mouse TAAR1 (Mus musculus, UniProt Q923Y8); assay: Radioligand binding, [3H]RO5166017 displacement
5-HT1A receptor = target: T3, 5-HT1A receptor (Homo sapiens, UniProt P08908); assay: Radioligand binding, [3H]8-hydroxy-2-
T3 sequence (P08908 1-422): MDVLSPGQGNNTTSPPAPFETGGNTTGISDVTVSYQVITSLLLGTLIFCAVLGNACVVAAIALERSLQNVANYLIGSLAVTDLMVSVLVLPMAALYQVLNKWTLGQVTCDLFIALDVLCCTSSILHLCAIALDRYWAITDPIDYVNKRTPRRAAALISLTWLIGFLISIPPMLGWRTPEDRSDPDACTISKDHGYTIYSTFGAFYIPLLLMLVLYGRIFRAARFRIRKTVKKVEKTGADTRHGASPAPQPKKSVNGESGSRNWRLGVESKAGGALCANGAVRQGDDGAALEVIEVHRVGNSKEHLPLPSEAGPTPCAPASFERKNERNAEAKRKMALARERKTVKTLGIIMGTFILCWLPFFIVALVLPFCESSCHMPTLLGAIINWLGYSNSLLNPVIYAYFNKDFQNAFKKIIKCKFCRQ

[6] = target: T4, α1 adrenergic receptor (α1A) (Homo sapiens, UniProt P35348); assay: Radioligand binding, [3H]prazosin displacement
T4 sequence (P35348 1-466): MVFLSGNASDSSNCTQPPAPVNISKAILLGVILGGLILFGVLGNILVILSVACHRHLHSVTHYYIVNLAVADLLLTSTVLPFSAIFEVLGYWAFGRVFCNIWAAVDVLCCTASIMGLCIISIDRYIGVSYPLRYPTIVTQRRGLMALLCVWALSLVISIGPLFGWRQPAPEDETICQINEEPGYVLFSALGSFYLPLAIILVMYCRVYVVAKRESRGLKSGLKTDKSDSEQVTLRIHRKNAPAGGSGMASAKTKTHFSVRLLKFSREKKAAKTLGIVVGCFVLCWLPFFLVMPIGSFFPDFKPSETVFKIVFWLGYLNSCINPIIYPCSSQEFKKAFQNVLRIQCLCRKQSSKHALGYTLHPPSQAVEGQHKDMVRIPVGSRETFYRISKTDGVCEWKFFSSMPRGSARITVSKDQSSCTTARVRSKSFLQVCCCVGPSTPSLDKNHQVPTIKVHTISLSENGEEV

[7] = target: T5, α2 adrenergic receptor (α2A) (Homo sapiens, UniProt P08913); assay: Radioligand binding, [3H]rauwolscine displacement
T5 sequence (P08913 1-465): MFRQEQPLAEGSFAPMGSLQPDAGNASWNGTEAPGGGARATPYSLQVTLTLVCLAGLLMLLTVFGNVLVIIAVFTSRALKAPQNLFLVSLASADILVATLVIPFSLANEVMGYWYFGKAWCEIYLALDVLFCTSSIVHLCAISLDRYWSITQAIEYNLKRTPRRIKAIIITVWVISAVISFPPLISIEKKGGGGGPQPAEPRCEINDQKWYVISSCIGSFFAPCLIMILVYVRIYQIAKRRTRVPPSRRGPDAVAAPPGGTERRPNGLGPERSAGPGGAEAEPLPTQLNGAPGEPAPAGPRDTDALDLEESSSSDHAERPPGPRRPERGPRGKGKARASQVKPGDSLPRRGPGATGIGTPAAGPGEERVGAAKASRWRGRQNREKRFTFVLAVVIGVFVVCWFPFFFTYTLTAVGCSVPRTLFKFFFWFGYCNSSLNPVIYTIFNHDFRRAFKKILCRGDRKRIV

human 5-HT2B receptor = human 5-HT2B receptor (Homo sapiens, UniProt P41595); assay: 5-HT2B receptor activation, FLIPR calcium assay in HEK 293 cells; format: cell-based
[8] = target: human 5-HT transporter (SERT) (Homo sapiens, UniProt P31645); assay: [3H]5-HT uptake inhibition in HEK 293 cells overexpressing human SERT; format: cell-based
SERT = SERT (Homo sapiens, UniProt P31645); assay: Radioligand binding, [3H]citalopram displacement
human TAAR1 = target: T6, human TAAR1 (Homo sapiens, UniProt Q96RJ0); assay: Human TAAR1 activation, cAMP assay in HEK 293 cells; format: cell-based
T6 sequence (Q96RJ0 1-339): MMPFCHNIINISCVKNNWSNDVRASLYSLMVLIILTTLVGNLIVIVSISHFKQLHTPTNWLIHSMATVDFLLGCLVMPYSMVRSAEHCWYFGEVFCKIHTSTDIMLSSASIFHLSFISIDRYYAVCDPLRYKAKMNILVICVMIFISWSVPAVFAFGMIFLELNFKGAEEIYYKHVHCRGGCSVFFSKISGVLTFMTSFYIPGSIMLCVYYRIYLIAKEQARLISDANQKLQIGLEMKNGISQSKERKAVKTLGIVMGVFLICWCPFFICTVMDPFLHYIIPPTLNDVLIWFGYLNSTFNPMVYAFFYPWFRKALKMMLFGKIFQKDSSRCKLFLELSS
Procedure, shortened: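 Recombinant HEK 293 cells expressing human TAAR1 were pelleted, resuspended, seeded at 80,000/well and incubated 20 h at 37 °C. After a PBS wash, the cells were preincubated 60 min at 37 °C in KRB with 1 mM IBMX. Test compound (300 pM–30 μM, duplicate), β-phenylethylamine (maximal response) or basal control was added for 40 min at 37 °C. Cells were lysed 120 min at RT with Ru-cAMP Alexa700 anti-cAMP antibody mix, and fluorescence was read against a per-plate cAMP standard curve (0.13 nM–10 μM).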

5-HT2C receptor = target: T7, 5-HT2C receptor (Homo sapiens, UniProt P28335); assay: biochemical; format: binding
T7 sequence (P28335 33-458): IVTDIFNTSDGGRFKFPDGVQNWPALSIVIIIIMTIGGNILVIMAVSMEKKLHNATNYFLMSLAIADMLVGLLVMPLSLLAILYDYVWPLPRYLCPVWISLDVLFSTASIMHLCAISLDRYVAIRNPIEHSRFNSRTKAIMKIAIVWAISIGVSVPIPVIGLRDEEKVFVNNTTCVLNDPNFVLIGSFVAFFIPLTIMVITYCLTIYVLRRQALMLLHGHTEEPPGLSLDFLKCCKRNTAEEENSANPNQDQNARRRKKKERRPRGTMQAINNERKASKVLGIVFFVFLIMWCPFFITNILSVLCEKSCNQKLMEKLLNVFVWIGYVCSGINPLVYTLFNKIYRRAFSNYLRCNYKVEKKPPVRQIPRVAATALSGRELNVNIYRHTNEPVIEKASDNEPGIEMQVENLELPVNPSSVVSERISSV

[9] = ref Lopez-Arnau et al., 2013, cited from earlier work
[10] = after subcutaneous injection of methylone; ref Stefkova et al., 2017; cited from earlier work
[11] = rat plasma, subcutaneous methylone; ref Elmore et al., 2017; cited from earlier work
[12] = read-out: 5-HT2A Ki, mean±SD, n=3
[13] = read-out: TAAR1rat Ki, mean±SD, n=3
[14] = read-out: TAAR1mouse Ki, mean±SD, n=3
[15] = read-out: 5-HT1A Ki, mean±SD, n=3
[16] = read-out: 5-HT2c Ki, mean±SD, n=3
[17] = read-out: SERT IC50, 5-HT uptake inhibition, mean and 95% confidence interval
[18] = read-out: SERT Ki, mean±SD, n=3

T1 sequence (P23975 whole entry): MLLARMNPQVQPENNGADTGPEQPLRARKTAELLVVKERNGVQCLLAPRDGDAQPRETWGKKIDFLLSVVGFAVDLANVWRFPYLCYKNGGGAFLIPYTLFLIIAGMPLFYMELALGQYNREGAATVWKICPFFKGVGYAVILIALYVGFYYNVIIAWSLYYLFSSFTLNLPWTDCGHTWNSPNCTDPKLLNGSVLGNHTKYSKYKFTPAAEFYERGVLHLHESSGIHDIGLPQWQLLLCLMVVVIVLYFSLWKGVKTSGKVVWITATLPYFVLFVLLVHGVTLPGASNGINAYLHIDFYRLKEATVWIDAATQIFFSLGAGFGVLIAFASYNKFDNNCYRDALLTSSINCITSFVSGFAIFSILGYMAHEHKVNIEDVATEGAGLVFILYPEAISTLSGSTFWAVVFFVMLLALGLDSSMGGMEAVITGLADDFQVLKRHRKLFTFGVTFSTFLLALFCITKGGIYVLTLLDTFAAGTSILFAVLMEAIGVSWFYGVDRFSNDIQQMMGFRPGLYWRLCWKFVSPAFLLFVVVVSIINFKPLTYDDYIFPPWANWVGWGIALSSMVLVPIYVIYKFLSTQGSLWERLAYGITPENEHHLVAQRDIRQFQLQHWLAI
Chain of rat TAAR1 (Q923Y9 whole entry): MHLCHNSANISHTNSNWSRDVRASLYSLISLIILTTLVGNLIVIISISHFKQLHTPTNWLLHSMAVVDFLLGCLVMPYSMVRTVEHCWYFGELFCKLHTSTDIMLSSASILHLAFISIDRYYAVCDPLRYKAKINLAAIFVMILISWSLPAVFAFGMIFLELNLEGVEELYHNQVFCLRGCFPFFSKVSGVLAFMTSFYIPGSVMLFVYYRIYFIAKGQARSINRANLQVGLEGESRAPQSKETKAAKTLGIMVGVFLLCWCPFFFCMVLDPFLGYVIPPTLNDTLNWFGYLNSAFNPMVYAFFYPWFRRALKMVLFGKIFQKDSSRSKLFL
Chain of dopamine D2 receptors (P14416 whole entry): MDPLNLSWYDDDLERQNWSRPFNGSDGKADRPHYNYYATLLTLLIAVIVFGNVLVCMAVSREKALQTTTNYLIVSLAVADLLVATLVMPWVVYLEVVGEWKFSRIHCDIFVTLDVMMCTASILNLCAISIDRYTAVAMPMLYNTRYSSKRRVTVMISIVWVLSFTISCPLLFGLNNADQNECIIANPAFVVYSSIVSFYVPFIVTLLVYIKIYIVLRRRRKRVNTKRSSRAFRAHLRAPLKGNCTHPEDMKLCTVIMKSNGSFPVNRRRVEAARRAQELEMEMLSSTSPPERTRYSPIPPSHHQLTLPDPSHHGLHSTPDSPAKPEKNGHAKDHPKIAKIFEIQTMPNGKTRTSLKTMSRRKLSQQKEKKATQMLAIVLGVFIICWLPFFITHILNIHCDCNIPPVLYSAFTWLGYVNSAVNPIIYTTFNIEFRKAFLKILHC
Chain of 5-HT2A receptor (P28223 whole entry): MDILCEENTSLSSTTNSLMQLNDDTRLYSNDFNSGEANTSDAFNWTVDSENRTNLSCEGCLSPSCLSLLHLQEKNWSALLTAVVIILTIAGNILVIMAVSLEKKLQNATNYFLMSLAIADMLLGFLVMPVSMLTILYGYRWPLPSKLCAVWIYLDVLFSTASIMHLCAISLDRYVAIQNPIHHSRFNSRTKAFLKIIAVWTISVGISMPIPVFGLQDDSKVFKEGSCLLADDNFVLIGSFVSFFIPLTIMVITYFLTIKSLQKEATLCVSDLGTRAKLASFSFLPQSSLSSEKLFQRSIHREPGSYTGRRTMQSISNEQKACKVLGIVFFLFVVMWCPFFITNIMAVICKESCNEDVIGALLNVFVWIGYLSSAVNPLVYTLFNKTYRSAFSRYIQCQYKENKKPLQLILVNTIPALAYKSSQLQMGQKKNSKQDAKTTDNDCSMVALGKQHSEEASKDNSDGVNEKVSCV
T2 sequence (Q01959 whole entry): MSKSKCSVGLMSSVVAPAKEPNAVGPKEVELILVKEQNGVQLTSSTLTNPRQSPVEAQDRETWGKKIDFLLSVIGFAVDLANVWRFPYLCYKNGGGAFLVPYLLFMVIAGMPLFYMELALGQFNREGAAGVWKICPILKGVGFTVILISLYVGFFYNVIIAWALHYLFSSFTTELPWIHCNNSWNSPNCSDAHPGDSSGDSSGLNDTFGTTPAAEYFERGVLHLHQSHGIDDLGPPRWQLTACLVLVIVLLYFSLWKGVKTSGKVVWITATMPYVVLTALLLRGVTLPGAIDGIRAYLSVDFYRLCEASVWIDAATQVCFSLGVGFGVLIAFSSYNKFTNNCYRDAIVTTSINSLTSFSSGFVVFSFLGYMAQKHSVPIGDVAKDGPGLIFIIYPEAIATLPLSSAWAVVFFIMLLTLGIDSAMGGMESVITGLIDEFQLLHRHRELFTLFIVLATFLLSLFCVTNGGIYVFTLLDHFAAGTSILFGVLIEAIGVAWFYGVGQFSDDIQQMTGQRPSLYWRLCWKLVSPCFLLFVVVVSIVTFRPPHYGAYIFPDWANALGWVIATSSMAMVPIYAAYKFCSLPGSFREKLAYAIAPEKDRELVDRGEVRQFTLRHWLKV
Chain of mouse TAAR1 (Q923Y8 whole entry): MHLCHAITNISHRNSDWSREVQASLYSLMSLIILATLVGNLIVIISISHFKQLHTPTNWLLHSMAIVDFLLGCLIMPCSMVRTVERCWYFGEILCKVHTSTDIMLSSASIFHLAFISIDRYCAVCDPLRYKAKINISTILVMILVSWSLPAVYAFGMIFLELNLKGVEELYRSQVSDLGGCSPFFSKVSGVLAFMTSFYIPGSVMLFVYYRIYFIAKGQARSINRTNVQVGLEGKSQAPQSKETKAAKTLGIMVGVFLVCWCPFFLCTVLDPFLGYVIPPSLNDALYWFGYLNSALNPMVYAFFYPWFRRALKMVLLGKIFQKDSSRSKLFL
Chain of human 5-HT transporter (SERT) (P31645 whole entry): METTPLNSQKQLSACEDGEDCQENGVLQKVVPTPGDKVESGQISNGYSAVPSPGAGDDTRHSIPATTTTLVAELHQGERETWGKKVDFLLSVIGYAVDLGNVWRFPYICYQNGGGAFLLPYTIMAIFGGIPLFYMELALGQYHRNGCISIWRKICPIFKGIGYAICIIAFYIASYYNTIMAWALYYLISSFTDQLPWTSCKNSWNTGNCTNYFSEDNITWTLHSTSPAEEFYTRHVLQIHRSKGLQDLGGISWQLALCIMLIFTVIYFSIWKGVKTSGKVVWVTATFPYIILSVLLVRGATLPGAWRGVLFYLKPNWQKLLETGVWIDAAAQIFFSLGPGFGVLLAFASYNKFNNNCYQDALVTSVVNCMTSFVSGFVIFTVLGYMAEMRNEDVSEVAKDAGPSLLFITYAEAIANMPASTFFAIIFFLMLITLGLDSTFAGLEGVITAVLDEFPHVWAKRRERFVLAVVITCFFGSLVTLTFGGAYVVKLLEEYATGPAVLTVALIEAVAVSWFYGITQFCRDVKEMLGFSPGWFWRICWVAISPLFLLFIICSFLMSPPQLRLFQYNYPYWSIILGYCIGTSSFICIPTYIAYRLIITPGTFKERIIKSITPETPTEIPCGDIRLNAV
Chain of SERT (P31645 whole entry): as above
Chain of human 5-HT2B receptor (P41595 whole entry): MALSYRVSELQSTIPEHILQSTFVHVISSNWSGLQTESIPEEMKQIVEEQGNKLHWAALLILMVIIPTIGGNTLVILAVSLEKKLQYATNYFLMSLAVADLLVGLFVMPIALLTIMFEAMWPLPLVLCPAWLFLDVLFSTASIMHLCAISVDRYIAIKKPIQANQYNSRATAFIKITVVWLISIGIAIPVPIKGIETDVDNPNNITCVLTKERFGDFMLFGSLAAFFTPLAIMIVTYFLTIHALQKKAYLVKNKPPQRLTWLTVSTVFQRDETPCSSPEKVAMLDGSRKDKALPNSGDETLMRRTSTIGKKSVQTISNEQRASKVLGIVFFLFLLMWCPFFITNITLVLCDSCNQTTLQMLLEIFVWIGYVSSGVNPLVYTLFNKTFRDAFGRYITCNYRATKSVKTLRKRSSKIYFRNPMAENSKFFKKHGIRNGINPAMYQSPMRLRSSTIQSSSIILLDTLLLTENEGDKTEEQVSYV

## CC(N)Cc1ccc2c(c1)OCO2 (stereo not shown) [MDA, 3,4-methylenedioxyamphetamine, reference compound]
Dopamine D2 receptors
  Ki: > 13 µM
[1]
  Cmax as % of the Cmax of MDMA: 4–8%
NET [2]
  Ki: > 8.8 µM
DAT [3]
  IC50: 17 µM
5-HT2A receptor
  Ki: 3.2 ± 0.8 µM
DAT [4]
  Ki: > 8.5 µM
NET [5]
  IC50: 0.38 µM
Rat TAAR1
  Ki: 0.22 ± 0.03 µM
Mouse TAAR1
  Ki: 0.18 ± 0.03 µM
5-HT1A receptor
  Ki: 9 ± 0.8 µM
[6]
  Ki: 8.8 ± 0.6 µM
[7]
  Ki: 2.6 ± 0.1 µM
Human 5-HT2B receptor
  EC50: 0.2 ± 0.01 µM
Human 5-HT2B receptor; relative to 5-HT activity defined as 100%
  5-HT2B receptor activation efficacy: 51 ± 7%
[8]
  IC50: 4.3 µM
SERT
  Ki: > 7.4 µM

## COc1cc(CC(C)N)ccc1O (stereo not shown) [HMA, 4-hydroxy-3-methyoxyamphetamine]
Dopamine D2 receptors; read-out: D2 Ki, mean±SD, n=3
  Ki: > 13 µM
NET [2]; read-out: NET Ki, mean±SD, n=3
  Ki: > 8.8 µM
DAT [3]
  DAT/SERT ratio: 270 (96–830)
DAT [3]; partial inhibition of dopamine uptake
  maximum dopamine transporter inhibition: 66%
5-HT2A receptor; [12]
  Ki: > 12 µM
DAT [4]; read-out: DAT Ki, mean±SD, n=3
  Ki: > 8.5 µM
Human TAAR1; read-out: human TAAR1 activation EC50
  EC50: 10.4 µM and 10 µM
Human TAAR1; β-phenylethylamine as maximal response
  human TAAR1 activation efficacy: 51 ± 12%
Rat TAAR1; [13]
  Ki: 0.15 ± 0.02 µM
Mouse TAAR1; [14]
  Ki: 0.05 ± 0.02 µM
5-HT1A receptor; [15]
  Ki: > 18 µM
[6]; read-out: α1A Ki, mean±SD, n=3
  Ki: > 9.5 µM
[7]; read-out: α2A Ki, mean±SD, n=3
  Ki: > 4.7 µM
5-HT2C receptor; [16]
  Ki: > 5.1 µM
[8]; [17]
  IC50: 35 µM
SERT; [18]
  Ki: > 7.4 µM

## CC(N)Cc1ccc(O)c(O)c1 (stereo not shown) [HHA, 3,4-Dihydroxyamphetamine]
Dopamine D2 receptors
  Ki: > 13 µM
NET [2]
  Ki: 0.79 ± 0.3 µM
DAT [3]
  IC50: 9.6 µM
DAT [3]; anomalous increase at some concentrations, non-sigmoidal curves
  increase of dopamine uptake: more than 200%
5-HT2A receptor
  Ki: 9.2 ± 1.7 µM
DAT [4]
  Ki: 2.9 ± 0.3 µM
NET [5]
  IC50: 0.18 µM
Rat TAAR1
  Ki: 1.9 ± 0.4 µM
Mouse TAAR1
  Ki: 1.4 ± 0.2 µM
5-HT1A receptor
  Ki: > 18 µM
[6]
  Ki: > 9.5 µM
[7]
  Ki: 2 ± 0.4 µM
5-HT2C receptor
  Ki: > 5.1 µM
[8]
  IC50: 63 µM
SERT
  Ki: > 7.4 µM

## CNC(C)Cc1ccc(O)c(OC)c1 (stereo not shown) [HMMA, 4-hydroxy-3-methoxymethamphetamine]
Dopamine D2 receptors; read-out: D2 Ki, mean±SD, n=3
  Ki: > 13 µM
[1]
  Cmax as % of the Cmax of MDMA: 9–48%
  Cmax of unconjugated form as % of the Cmax of MDMA: 1–3%
NET [2]; read-out: NET Ki, mean±SD, n=3
  Ki: > 8.8 µM
DAT [3]
  DAT/SERT ratio: 3.6 (1.4–8.9)
5-HT2A receptor; [12]
  Ki: > 12 µM
DAT [4]; read-out: DAT Ki, mean±SD, n=3
  Ki: > 8.5 µM
Rat TAAR1; [13]
  Ki: 0.25 ± 0.04 µM
Mouse TAAR1; [14]
  Ki: 0.45 ± 0.05 µM
5-HT1A receptor; [15]
  Ki: > 18 µM
[6]; read-out: α1A Ki, mean±SD, n=3
  Ki: > 9.5 µM
[7]; read-out: α2A Ki, mean±SD, n=3
  Ki: > 4.7 µM
5-HT2C receptor; [16]
  Ki: > 5.1 µM
[8]; [17]
  IC50: 20 µM
SERT; [18]
  Ki: > 7.4 µM

## CNC(C)C(=O)c1ccc2c(c1)OCO2 (stereo not shown) [Methylone, 3,4-methylenedioxymethcathinone, reference compound]
Dopamine D2 receptors
  Ki: > 13 µM
NET [2]
  Ki: > 8.7 µM
DAT [3]
  IC50: 6.6 µM
  DAT/SERT ratio: 2.7 (1.9–3.8)
5-HT2A receptor
  Ki: > 12 µM
[9]; 15 mg/kg oral dose
  Tmax: 30 min
[9]; 30 mg/kg oral dose
  Tmax: 60 min
DAT [4]
  Ki: 2.3 ± 0.1 µM
[10]
  brain vs. serum concentration, times higher: approximately five
  time of maximum brain and serum concentrations: 30 min
NET [5]
  IC50: 0.56 µM
[11]
  time at which Cmax was reached: 15 min
Rat TAAR1
  Ki: > 5 µM
Mouse TAAR1
  Ki: > 4.7 µM
5-HT1A receptor
  Ki: > 17 µM
[6]
  Ki: > 9.5 µM
[7]
  Ki: > 5 µM
5-HT2C receptor
  Ki: > 14 µM
[8]
  IC50: 18 µM
SERT
  Ki: > 7.5 µM
